# Assay outcomes (PubChem BioAssay)
# The list is not random: actives were taken first. Their share in the collection is about 1.7%.
# PglD DTNB – inhibitors of Campylobacter jejuni PglD acetyltransferase; purified PglD enzyme, DTNB colorimetric CoA detection; inhibition, % at 12.5 µM; 0.098% of 360,000 active; AID 602405; in the data active means inhibition above about 16%, passing the limit was not always enough; inconclusive means no clear call, values can overlap the other calls
# Rtt109 HAT inh – C. albicans Rtt109 histone acetyltransferase inhibition; 0.16% of 330,000 active; inhibition, % at 34.9 µM; Q5AAJ8; AID 540336; purified Rtt109/Vps75, ThioGlo CoA-SH fluorescence, 4 h;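 active means inhibition of at least 50% in every replicate; inconclusive means best replicate reaches 50% inhibition but some replicates fall short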
# Target sequence (Q5AAJ8 whole entry, looked up): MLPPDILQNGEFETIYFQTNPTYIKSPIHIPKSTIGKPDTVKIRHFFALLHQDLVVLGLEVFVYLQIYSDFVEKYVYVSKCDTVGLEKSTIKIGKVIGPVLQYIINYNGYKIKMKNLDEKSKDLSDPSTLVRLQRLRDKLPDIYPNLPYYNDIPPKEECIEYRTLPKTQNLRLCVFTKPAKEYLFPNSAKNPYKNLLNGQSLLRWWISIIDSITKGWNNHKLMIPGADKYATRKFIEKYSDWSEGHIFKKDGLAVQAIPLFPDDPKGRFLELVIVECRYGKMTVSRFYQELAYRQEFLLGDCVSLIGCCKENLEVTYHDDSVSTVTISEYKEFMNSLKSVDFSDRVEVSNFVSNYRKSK
# PfHsp90 set2 – growth inhibition of yeast expressing Plasmodium Hsp90 | S. cerevisiae expressing PfHsp90, BacTiter-Glo ATP, 48 h; yeast lacking PDR1 and PDR3 efflux regulators | inhibition, % at 9.4 µM | 0.32% of 310,000 active;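 active means every replicate shows inhibition above about 80%, whatever the replicate mean, limit read from the data; inconclusive means mean inhibition reaches the set limit but some replicate falls short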;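 further: 0% = DMSO neutral controls and 100% = 20 µM radicicol positive controls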
# CSC inhib – blocks cancer stem cells. AID 2717. cancer stem cell-like cells viability, luminescence. 1.1% of 300,000 active. inhibition, % at 7.5 µM; in the data active means inhibition above about 75%; inconclusive means no clear call, values can overlap the other calls; tested in HMLE shEcad cells
# SKKanGAS inh – SKKanGAS growth inhibition; S. pyogenes SKKanGAS, kanamycin growth, BacTiter-Glo, 6 h; inhibition, % at 7.5 µM; 1.3% of 300,000 active;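 active means mean replicate score, as percent of positive control median, at least 50; inconclusive means mean below 50 but one replicate at or above 50; inactive means mean and every replicate below 50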;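 further: strain carries kanamycin resistance gene driven by streptokinase promoter and grows in 40 µg/ml kanamycin; loss of luminescence reflects streptokinase promoter inhibition or plain growth inhibition; 0% = median of DMSO wells and 100% = positive control at its reference dose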
# FN deposition inh – fibronectin deposition inhibition; AH1F fibroblasts, Alexa488-fibronectin deposition fluorescence, overnight; inhibition, % at 12.6 µM; 0.086% of 350,000 active;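 active means mean inhibition across replicates of 30% or more, regardless of how many single replicates reach that level; inconclusive means mean under 30% yet at least half of replicates reach 30%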;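 further: positive control wells lacked labelled fibronectin entirely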
#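 material = AH1F fibroblast monolayer depositing Alexa488-labelled fibronectin into matrix | amount = 10000 AH1F cells/well | buffer or medium = DMEM plus 2% serum, read in PBS | incubation = 1 h cell adhesion before compound, then overnight fibronectin incubation | detection = fluorescence at 485 nm excitation, 525 nm emission | evaluation = percent inhibition as loss of matrix-bound fibronectin fluorescence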
# Active calls of the source: *; ? = inconclusive; · = not tested or not shown.
SMILES,PglD DTNB,Rtt109 HAT inh,PfHsp90 set2,CSC inhib,SKKanGAS inh,FN deposition inh
COc1ccc(S(=O)(=O)N(C)C[C@H]2Oc3c(cccc3N(C)C)C(=O)N([C@@H](C)CO)C[C@H]2C)cc1,13.7,·,·,·,·,1.0
O=C(Nc1ccccc1C(=O)O)c1ccc(NC(=O)c2ccc(Br)o2)cc1,·,10.4,·,2.2,13.9,·
COc1ccccc1C(CCNCc1ccccc1)c1ccc(OC(C)C)cc1 (centres undefined),-5.8,2.9,0.0,58.2,7.3,0.3
O=C(NNc1ccccc1)C(=O)NNS(=O)(=O)c1ccc([N+](=O)[O-])cc1,·,15.5,-19.7,92.5*,3.9,-2.8
COc1ccc(-c2nc(-c3ccc(NC(=O)c4ccc(Br)o4)cc3)no2)cc1OC,·,6.7,-8.8,78.8*,9.7,·
CCOC(=O)N1CCN(Cc2ccccc2Cl)CC1,-3.4,1.1,-16.6,-3.4,·,·
CCn1c(NC(=O)c2cccc(Cn3cc(Cl)cn3)c2)nc2ccccc21,6.6,-5.8,-4.5,21.8,84.6*,3.6
Cc1cccc(-n2[nH]c3c4c(ccc3c2=O)C(=O)c2ccccc2C4=O)c1,·,-6.7,1.6,48.2,79.6*,3.2
CSC(=S)NN=C(C)c1cccc(C)n1,·,-5.6,104.5*,·,·,-2.3
O=C(Nc1ncc(Cc2ccccc2)s1)c1cccs1,3.6,15.2,-11.0,49.6,65.8*,·
COc1ccccc1-c1cc(C(F)(F)F)nc(S(=O)(=O)CCCC(=O)O)n1,4.2,-8.1,·,19.0,-1.5,-1.6
Cc1ccc(C(C[N+](=O)[O-])Sc2ccc(N)cc2)cc1 (centres undefined),-0.6,-11.9,106.5*,65.3,-1.4,-5.9
COc1ccc2cc(-c3ccccc3)ncc2c1,0.4,5.1,1.6,-3.1,3.2,6.9
COc1ccc(NC(=O)COC(=O)c2c3c(nc4ccccc24)CCCC3)cc1Cl,-0.3,-5.4,-9.5,50.5,61.1*,·
CN(C)C(=O)[C@H]1[C@H](CO)[C@H]2Cn3c(ccc(-c4ccncc4)c3=O)[C@@H]1N2CC1CCCC1,-1.3,·,·,·,·,·
CN(C)C(=O)C[C@H]1CC[C@@H]2[C@H](COc3ccc(NC(=O)C4CCCC4)cc3C(=O)N2C)O1,·,·,·,·,·,-8.6
Cc1cc(C(=O)NNc2ccc(Cl)cc2)no1,5.2,-12.1,6.7,117.4*,-2.3,-10.2
Cc1cc(NC(=O)/C=C/c2ccc(Cl)cc2)no1,·,2.7,0.5,78.1*,-1.8,0.1
Cc1ccc(Cl)cc1N1CCN(CC(=O)NC2CCCc3ccccc32)CC1 (centres undefined),·,-12.2,36.7,78.5*,-3.9,2.4
CCOc1ccc2nc(N3C(=O)/C(=C/c4ccccc4)NC3=S)sc2c1,·,2.3,12.5,·,99.6*,-4.1
O=c1[nH]c(=O)n([C@H]2C[C@H](O)[C@@H](CO)O2)cc1C(F)(F)F,-2.3,4.0,41.2,71.2,-4.1,-3.9
COc1ccc(NC(=O)N[C@H]2CC[C@@H](CCNC(=O)c3ccccc3F)O[C@@H]2CO)cc1,-0.3,·,·,·,·,1.4
C[C@H](CO)N1C[C@H](C)[C@H](CN(C)S(=O)(=O)c2ccc(Oc3ccccc3)cc2)OCc2cnnn2CCCC1=O,2.4,·,·,·,·,8.7
Cc1noc(C)c1NC(=O)N(C)C[C@H]1Oc2ccc(NC(=O)CCC(F)(F)F)cc2C(=O)N([C@H](C)CO)C[C@H]1C,-3.7,·,·,·,·,·
CC(CCC(=O)NN)C1CCC2C3CCC4CC(O)CCC4(C)C3CCC12C (centres undefined),·,7.1,4.7,·,·,-7.3
SMILES,PglD DTNB,Rtt109 HAT inh,PfHsp90 set2,CSC inhib,SKKanGAS inh,FN deposition inh
Clc1ccc(-c2ccc(/C=N/Nc3cc(N4CCOCC4)nc(N4CCOCC4)n3)o2)cc1,3.5,2.2,2.2,93.2*,75.7*,·
CC(C)[C@H]1COCc2cn(nn2)CC[C@@H](C)C(=O)N1,·,·,·,·,·,-10.1
Cc1nc2ccccn2c(=O)c1CCN1CCC(C(=O)c2ccc(F)cc2)CC1,7.0,-7.0,9.5,7.0,-0.6,-3.3
COc1ccccc1NC(=O)C(=O)NNC(=O)COc1ccc2ccccc2c1,-1.6,12.4,-68.2,·,67.1*,3.9
O=C(NC1CCC1)[C@@H]1[C@@H](CO)[C@@H]2Cn3c(ccc(-c4ccccc4)c3=O)[C@@H]2N1Cc1ccccn1,1.4,·,·,·,·,·
Cc1c(Cc2ccccc2)sc(/N=C/c2c(O)ccc3ccccc23)c1C(N)=O,-1.3,2.4,-34.3,97.8*,34.6,·
CC(NC(=S)NC1CCC(C(C)(C)C)CC1)c1ccccc1 (centres undefined),-3.4,-7.7,0.9,29.5,81.4*,4.9
C/C=C/c1cnc2c(c1)C(=O)N([C@H](C)CO)C[C@@H](C)[C@@H](CN(C)Cc1ccccc1)O2,-0.7,·,·,·,·,-3.0
CCN(CC)c1ccc(/C=N/NC(=O)c2cccc(S(=O)(=O)Nc3ccccc3OC)c2)c(O)c1,·,1.1,7.7,108.1*,16.7,0.7
COc1ccc(CN2[C@@H](CO)[C@@H]3c4ccccc4N(C(=O)c4ccccc4)C[C@@H]32)cc1,-9.4,·,·,·,·,-1.3
Oc1nc(Nc2ccc(Cl)cc2Cl)sc1/C=C1\C=Nc2ccccc21,·,-3.0,17.5,-0.5,115.0*,5.7
N#Cc1c(SCC(=O)Nc2ccc(C(F)(F)F)cc2)sc2c(O)cc(=O)[nH]c12,-5.3,-1.4,-18.0,-8.7,14.4,-5.4
COc1ccc(C2=CC(=O)C=CC2=O)cc1,1.0,103.6*,·,·,5.1,·
CC(=O)N(C)C[C@@H]1Oc2ccc(NS(C)(=O)=O)cc2CC(=O)N(C)C[C@@H]1C,·,·,·,·,·,5.6
Cc1c(C)n(CCc2ccccc2)c2ncnc(NCCCN(C)C)c12,-0.6,8.3,16.5,76.5*,-5.3,8.6
CC(C)(C)c1ccc(C(=O)Nc2ccc(N3CCOCC3)cc2)cc1,-3.1,1.5,2.8,79.4*,10.3,·
CC(=O)Nc1ccc(NC(=O)c2nc(S(=O)(=O)Cc3ccccc3)ncc2Cl)cc1,4.0,113.3*,-21.1,1.4,12.3,51.2*
C[C@H]1CN([C@@H](C)CO)C(=O)Cc2cc(NC(=O)Nc3ccc(F)cc3)ccc2O[C@@H]1CN(C)Cc1ccc(C(F)(F)F)cc1,·,·,·,·,·,-8.1
Cc1cccc(CN(C)C[C@@H]2OCc3cn(nn3)CCCC(=O)N([C@H](C)CO)C[C@@H]2C)c1,4.7,·,·,·,·,-15.4
Cc1ccc(S(=O)(=O)Nc2nc(-c3ccccc3)cs2)cc1,-2.1,12.8,4.8,-6.0,21.9,3.9
